In publication PMC4956519 (Journal of chromatography. B, Analytical technologies in …, 2016):
Where a SMILES comes first, the peptide text is derived from it.

Assay type: in vivo, mice
Procedure, shortened: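 Adult male C57BL/6J mice (20–25 g), single i.v. injection 10 mg/kg in 10% Solutol in saline; 5 mice per time point killed at 2, 5, 15, 30, 60 min, cardiac blood centrifuged for plasma. Plasma precipitated with ice-cold acetonitrile containing internal standard, supernatant diluted with water; C8 reversed-phase LC-MS/MS, positive-ion MRM m/z 578.1→217.1/245.0; calibration 0.5–500 ng/mL; non-compartmental analysis.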

[1] = male, C57BL/6J, mouse, plasma, iv, 10 mg/kg

Structure (SMILES): O=C1N[C@H](Cc2c[nH]c3ccccc23)C(=O)N[C@@H](Cc2ccccc2)C(=O)N2CCC[C@@H]2C(=O)N[C@H]1Cc1ccccc1 [[D-Trp]CJ-15,208, cyclo[Phe-D-Pro-Phe-D-Trp]] (HELM PEPTIDE1{F.[dP].F.[dW]}$PEPTIDE1,PEPTIDE1,1:R1-4:R2$$$V2.0)
- Time to almost complete elimination from plasma (10 mg/kg i.v. to mice, LC-MS/MS): ≤ 1 h
- AUC0-t (male C57BL/6J mice, 10 mg/kg i.v., plasma, LC-MS/MS, non-compartmental analysis, 5 mice per time point): 19124.7 ng·min/mL
- AUC(0-inf) [1]: 337 ng·h/mL
- C0 [1]: 1130 ng/mL
- Cmax [1]: 1020 ng/mL
- Vd [1]: 10.1 L/kg
- clearance [1]: 494 mL/min/kg
- half-life [1]: 14.2 min
- Decline of plasma concentration (within 15 minutes after 10 mg/kg i.v. to mice, LC-MS/MS): over 50%
